Test results taken from ChEMBL document CHEMBL1152244, “Proteochemometrics analysis of substrate interactions with dengue virus NS3 proteases” (Bioorg Med Chem, 2008).
Non-standard residues stand in square brackets, D forms with d. Residues, ends and D or L forms follow the SMILES beside them. Tyr(3-NO2) = N[C@@H](Cc1ccc(O)c([N+](=O)[O-])c1)C(=O)O; 2Abz = Nc1ccccc1C(=O)O

What was measured:
[1] = test system: dengue virus type 1; test: Activity of dengue virus 1 recombinant NS3 protease expressed in Escherichia coli C41(DE3) by fluorogenic assay
Method in brief: (§1)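 NS2B(H)-NS3pro from inclusion bodies, Ni-chelate and gel filtration purified under 8 M urea, refolded by dialysis. Internally quenched Abz–RRRR-XXXX–nY–NH2 peptides, 1–100 µM (12 points), enzyme 150–200 nM, 50 mM Tris–HCl pH 9.0, 20% glycerol, 37 °C. Cleavage read as fluorescence, ex 320/em 420 nm. Initial rates fitted to give Km and kcat, averaged over ≥3 independent measurements.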

[2] = test system: dengue virus type 3; test: Activity of dengue virus 3 recombinant NS3 protease expressed in Escherichia coli C41(DE3) by fluorogenic assay; method in brief: as §1
[3] = test system: dengue virus type 4; test: Activity of dengue virus 4 recombinant NS3 protease expressed in Escherichia coli C41(DE3) by fluorogenic assay; method in brief: as §1
[4] = test system: dengue virus type 2; test: Activity of dengue virus 2 recombinant NS3 protease expressed in Escherichia coli C41(DE3) by fluorogenic assay; method in brief: as §1

Row | SMILES | Km [1] [µM] | kcat [1] [s⁻¹] | Km [2] [µM] | kcat [2] [s⁻¹] | Km [3] [µM] | kcat [3] [s⁻¹] | Km [4] [µM] | kcat [4] [s⁻¹]
1 | NC(=O)[C@H](Cc1ccc(O)c([N+](=O)[O-])c1)NC(=O)[C@@H]1CCCN1C(=O)[C@@H]1CCCN1C(=O)CNC(=O)c1ccccc1N (H-[2Abz]GPP[Tyr(3-NO2)]-NH2) | 16.9 | 0.02 | 18.7 | 0.00733 | 8.15 | 0.022 | 5.15 | 0.00283
2 | C[C@H](NC(=O)c1ccccc1N)C(=O)N1CCC[C@H]1C(=O)NCC(=O)N[C@@H](CC(=O)O)C(=O)N[C@@H](Cc1ccc(O)c([N+](=O)[O-])c1)C(N)=O (H-[2Abz]APGD[Tyr(3-NO2)]-NH2) |  |  |  |  | 89 | 0.0103 | 19.6 | 0.000667
3 | C[C@H](NC(=O)c1ccccc1N)C(=O)NCC(=O)N1CCC[C@H]1C(=O)N[C@@H](CC(N)=O)C(=O)N[C@@H](Cc1ccc(O)c([N+](=O)[O-])c1)C(N)=O (H-[2Abz]AGPN[Tyr(3-NO2)]-NH2) | 12.6 | 0.0257 | 10.8 | 0.0103 | 19.2 | 0.0745 | 4.18 | 0.00683
4 | C[C@H](NC(=O)c1ccccc1N)C(=O)N1CCC[C@H]1C(=O)N[C@@H](CS)C(=O)N[C@@H](CC(N)=O)C(=O)N[C@@H](Cc1ccc(O)c([N+](=O)[O-])c1)C(N)=O (H-[2Abz]APCN[Tyr(3-NO2)]-NH2) | 11.4 | 0.0397 | 3.87 | 0.0112 | 4.94 | 0.0477 | 5.41 | 0.004
5 | NC(=O)[C@H](Cc1ccc(O)c([N+](=O)[O-])c1)NC(=O)[C@H](Cc1cnc[nH]1)NC(=O)[C@@H]1CCCN1C(=O)[C@H](CO)NC(=O)[C@H](Cc1cnc[nH]1)NC(=O)c1ccccc1N (H-[2Abz]HSPH[Tyr(3-NO2)]-NH2) | 16.7 | 0.00633 | 19.6 | 0.000833 | 7.25 | 0.00417 | 5.77 | 0.00117
6 | NC(=O)C[C@H](NC(=O)CNC(=O)[C@H](Cc1cnc[nH]1)NC(=O)[C@H](Cc1cnc[nH]1)NC(=O)c1ccccc1N)C(=O)N[C@@H](Cc1ccc(O)c([N+](=O)[O-])c1)C(N)=O (H-[2Abz]HHGN[Tyr(3-NO2)]-NH2) | 9.1 | 0.004 | 10.1 | 0.00183 | 7.06 | 0.0192 | 4.34 | 0.00133
7 | C[C@@H](O)[C@H](NC(=O)[C@H](Cc1c[nH]c2ccccc12)NC(=O)[C@H](CC(N)=O)NC(=O)c1ccccc1N)C(=O)N[C@@H](CC(N)=O)C(=O)N[C@@H](Cc1ccc(O)c([N+](=O)[O-])c1)C(N)=O (H-[2Abz]NWTN[Tyr(3-NO2)]-NH2) | 13.7 | 0.0145 | 9.37 | 0.0065 | 10.4 | 0.0378 | 6.02 | 0.005
8 | NC(=O)[C@H](Cc1ccc(O)c([N+](=O)[O-])c1)NC(=O)[C@H](CS)NC(=O)[C@@H]1CCCN1C(=O)[C@H](CC(=O)O)NC(=O)CNC(=O)c1ccccc1N (H-[2Abz]GDPC[Tyr(3-NO2)]-NH2) | 31.9 | 0.0202 | 41.5 | 0.007 | 11.5 | 0.021 | 13.2 | 0.003
9 | NC(=O)[C@H](Cc1ccc(O)c([N+](=O)[O-])c1)NC(=O)[C@H](CC(=O)O)NC(=O)[C@H](CO)NC(=O)[C@H](Cc1c[nH]c2ccccc12)NC(=O)[C@H](Cc1cnc[nH]1)NC(=O)c1ccccc1N (H-[2Abz]HWSD[Tyr(3-NO2)]-NH2) | 17.2 | 0.0025 |  |  | 9.76 | 0.0108 | 14.9 | 0.00117
10 | NC(=O)C[C@H](NC(=O)[C@H](Cc1cnc[nH]1)NC(=O)c1ccccc1N)C(=O)N[C@@H](CS)C(=O)N[C@@H](CS)C(=O)N[C@@H](Cc1ccc(O)c([N+](=O)[O-])c1)C(N)=O (H-[2Abz]HNCC[Tyr(3-NO2)]-NH2) |  |  | 10 | 0.00283 | 3.28 | 0.0157 | 8.81 | 0.00233
11 | CC(C)C[C@H](NC(=O)[C@H](Cc1cnc[nH]1)NC(=O)c1ccccc1N)C(=O)N[C@H](C(=O)N[C@@H](Cc1cnc[nH]1)C(=O)N[C@@H](Cc1ccc(O)c([N+](=O)[O-])c1)C(N)=O)C(C)C (H-[2Abz]HLVH[Tyr(3-NO2)]-NH2) | 8.83 | 0.00617 |  |  | 16.3 | 0.018 | 14.1 | 0.00233

Results, then the compound that gave them:

Row | Km [1] [µM] | kcat [1] [s⁻¹] | Km [2] [µM] | kcat [2] [s⁻¹] | Km [3] [µM] | kcat [3] [s⁻¹] | Km [4] [µM] | kcat [4] [s⁻¹] | SMILES
12 | 15.2 | 0.00767 | 11.1 | 0.00333 | 23.1 | 0.014 | 12.8 | 0.00117 | C[C@@H](O)[C@H](NC(=O)[C@H](CO)NC(=O)[C@H](CC(=O)O)NC(=O)c1ccccc1N)C(=O)N[C@@H](CS)C(=O)N[C@@H](Cc1ccc(O)c([N+](=O)[O-])c1)C(N)=O (H-[2Abz]DSTC[Tyr(3-NO2)]-NH2)
13 | 25.5 | 0.166 | 24.9 | 0.0557 | 22.7 | 0.282 | 3.44 | 0.031 | CSCC[C@H](NC(=O)CNC(=O)[C@H](C)NC(=O)[C@H](CO)NC(=O)c1ccccc1N)C(=O)N[C@@H](Cc1ccc(O)c([N+](=O)[O-])c1)C(N)=O (H-[2Abz]SAGM[Tyr(3-NO2)]-NH2)
14 |  |  | 19.7 | 0.0292 | 7.06 | 0.0757 | 4.26 | 0.0163 | CC(C)[C@H](NC(=O)CNC(=O)[C@H](CO)NC(=O)c1ccccc1N)C(=O)N[C@@H](CS)C(=O)N[C@@H](Cc1ccc(O)c([N+](=O)[O-])c1)C(N)=O (H-[2Abz]SGVC[Tyr(3-NO2)]-NH2)
15 |  |  |  |  | 4.21 | 0.0305 | 5.63 | 0.00433 | C[C@H](NC(=O)c1ccccc1N)C(=O)N[C@@H](Cc1cnc[nH]1)C(=O)N[C@@H](CO)C(=O)N[C@@H](CS)C(=O)N[C@@H](Cc1ccc(O)c([N+](=O)[O-])c1)C(N)=O (H-[2Abz]AHSC[Tyr(3-NO2)]-NH2)
16 | 23.9 | 0.06 | 10.6 | 0.0105 | 10.8 | 0.0553 | 2.19 | 0.00567 | CC(C)C[C@H](NC(=O)[C@@H](NC(=O)CNC(=O)[C@H](C)NC(=O)c1ccccc1N)C(C)C)C(=O)N[C@@H](Cc1ccc(O)c([N+](=O)[O-])c1)C(N)=O (H-[2Abz]AGVL[Tyr(3-NO2)]-NH2)
17 | 17.4 | 0.0825 | 18.9 | 0.0237 | 7.79 | 0.0782 | 4.66 | 0.0157 | C[C@H](NC(=O)CNC(=O)c1ccccc1N)C(=O)N[C@H](C(=O)N[C@@H](Cc1cnc[nH]1)C(=O)N[C@@H](Cc1ccc(O)c([N+](=O)[O-])c1)C(N)=O)[C@@H](C)O (H-[2Abz]GATH[Tyr(3-NO2)]-NH2)
18 | 26.3 | 0.0685 | 11.3 | 0.0285 | 9.77 | 0.0783 | 11.4 | 0.0123 | NC(=O)[C@H](Cc1ccc(O)c([N+](=O)[O-])c1)NC(=O)[C@H](CC(=O)O)NC(=O)[C@H](CS)NC(=O)[C@H](Cc1cnc[nH]1)NC(=O)[C@H](CO)NC(=O)c1ccccc1N (H-[2Abz]SHCD[Tyr(3-NO2)]-NH2)
19 | 22.1 | 0.0462 | 20.9 | 0.0128 | 10.7 | 0.0855 | 3.05 | 0.00483 | C[C@@H](O)[C@H](NC(=O)CNC(=O)c1ccccc1N)C(=O)NCC(=O)N[C@@H](CC(N)=O)C(=O)N[C@@H](Cc1ccc(O)c([N+](=O)[O-])c1)C(N)=O (H-[2Abz]GTGN[Tyr(3-NO2)]-NH2)
20 | 10.5 | 0.0193 | 12.6 | 0.00967 | 11.8 | 0.0735 | 6.5 | 0.0055 | CC(C)[C@H](NC(=O)[C@@H](NC(=O)CNC(=O)c1ccccc1N)[C@@H](C)O)C(=O)N[C@@H](CC(N)=O)C(=O)N[C@@H](Cc1ccc(O)c([N+](=O)[O-])c1)C(N)=O (H-[2Abz]GTVN[Tyr(3-NO2)]-NH2)
21 | 22.3 | 0.031 | 31.4 | 0.0102 | 10.8 | 0.0595 | 7.02 | 0.0015 | C[C@H](NC(=O)c1ccccc1N)C(=O)N[C@@H](CC(N)=O)C(=O)NCC(=O)N[C@@H](Cc1cnc[nH]1)C(=O)N[C@@H](Cc1ccc(O)c([N+](=O)[O-])c1)C(N)=O (H-[2Abz]ANGH[Tyr(3-NO2)]-NH2)
22 | 106 | 0.006 |  |  | 85.9 | 0.0253 | 43.2 | 0.00167 | CC(C)[C@H](NC(=O)[C@H](CC(=O)O)NC(=O)[C@H](CC(N)=O)NC(=O)c1ccccc1N)C(=O)N[C@@H](CC(=O)O)C(=O)N[C@@H](Cc1ccc(O)c([N+](=O)[O-])c1)C(N)=O (H-[2Abz]NDVD[Tyr(3-NO2)]-NH2)
23 |  |  |  |  | 4.79 | 0.0398 | 2.87 | 0.0065 | NC(=O)[C@H](Cc1ccc(O)c([N+](=O)[O-])c1)NC(=O)[C@H](CS)NC(=O)CNC(=O)[C@H](Cc1c[nH]c2ccccc12)NC(=O)[C@H](CO)NC(=O)c1ccccc1N (H-[2Abz]SWGC[Tyr(3-NO2)]-NH2)
24 | 23.3 | 0.227 |  |  | 10.5 | 0.222 | 3.06 | 0.027 | C[C@H](NC(=O)CNC(=O)[C@H](C)NC(=O)[C@H](CO)NC(=O)c1ccccc1N)C(=O)N[C@@H](Cc1ccc(O)c([N+](=O)[O-])c1)C(N)=O (H-[2Abz]SAGA[Tyr(3-NO2)]-NH2)
